HKDC1 inh = HKDC1 (human) hexokinase inhibition | Q2TB90 | recombinant HKDC1, G6PDH/diaphorase resazurin coupled fluorescence | inhibition, % at 20 µM | 340,000 tested, 0.16% active;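 active means inhibition above about 35% when tested at 20 µM, limit read from the data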;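 further: plate controls were DMSO wells with enzyme for no effect and DMSO wells lacking enzyme for full effect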
Target sequence (Q2TB90 whole entry, looked up): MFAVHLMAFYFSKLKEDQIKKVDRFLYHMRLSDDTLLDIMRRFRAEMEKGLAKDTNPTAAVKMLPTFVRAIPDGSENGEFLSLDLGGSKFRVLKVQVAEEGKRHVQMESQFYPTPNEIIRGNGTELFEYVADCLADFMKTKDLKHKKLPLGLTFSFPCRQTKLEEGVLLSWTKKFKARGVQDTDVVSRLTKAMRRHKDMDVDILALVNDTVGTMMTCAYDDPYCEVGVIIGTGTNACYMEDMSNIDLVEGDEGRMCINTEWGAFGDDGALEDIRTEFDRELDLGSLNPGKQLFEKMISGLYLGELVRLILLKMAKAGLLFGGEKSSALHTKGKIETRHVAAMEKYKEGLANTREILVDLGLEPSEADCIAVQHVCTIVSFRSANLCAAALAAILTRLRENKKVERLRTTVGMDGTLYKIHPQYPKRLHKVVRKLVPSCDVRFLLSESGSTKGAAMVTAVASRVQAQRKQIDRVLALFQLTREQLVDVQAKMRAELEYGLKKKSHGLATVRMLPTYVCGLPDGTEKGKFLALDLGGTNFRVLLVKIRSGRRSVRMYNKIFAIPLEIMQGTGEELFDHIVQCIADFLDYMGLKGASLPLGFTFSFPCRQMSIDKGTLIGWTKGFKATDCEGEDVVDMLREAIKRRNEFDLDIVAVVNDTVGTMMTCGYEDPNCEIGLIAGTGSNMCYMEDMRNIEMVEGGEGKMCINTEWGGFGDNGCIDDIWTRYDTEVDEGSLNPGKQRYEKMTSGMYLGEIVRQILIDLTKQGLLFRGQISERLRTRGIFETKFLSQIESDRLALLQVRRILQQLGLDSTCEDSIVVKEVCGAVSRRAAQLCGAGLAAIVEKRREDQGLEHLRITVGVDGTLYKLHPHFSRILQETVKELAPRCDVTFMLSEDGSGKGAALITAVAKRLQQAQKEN
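Material: recombinant HKDC1 hexokinase; Amount: HKDC1 at 5 µg/mL; Medium: Tris pH 8.0 buffer with MgCl2, Tween-20, BSA, BME; Schedule: 90 min reaction incubation at room temperature, dark; Technique: coupled resazurin fluorescence, excitation 525 nm, emission 613 nm.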
Tb hexokinase = T. brucei hexokinase 1 inhibition | recombinant TbHK1, G6PDH-coupled NADH A340 | inhibition, % at 10 µM | 220,000 tested, 0.11% active | AID 1430;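 active means inhibition of 50% or more in the single-dose primary screen; inactive means inhibition below 50%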
Diaph act CS = diaphorase activation or chemical reduction counter-screen; Diaphorase/resazurin coupled assay, resorufin fluorescence, 16 min; stronger effect = higher value; 1 = vehicle wells, 0 = NADH-free wells; activation factor at 20 µM; 190,000 tested, 0.005% active;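 active means diaphorase activity raised at least twofold by the compound at 20 µM; inactive means activation factor below 2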
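Material: Purified diaphorase enzyme from Clostridium kluyveri | Buffer or medium: 50 mM HEPES pH 7.4 with 4.542 mM MgCl2, 0.005% Tween 20 | Times: 16 min enzyme reaction, ambient temperature | Signal: Red resorufin fluorescence at 544/590 nm excitation/emission | Measure: Increased resorufin signal from activators or reducing compounds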
Diaph inh CS = inhibits diaphorase or chemically oxidizes, flagging diaphorase assay artifacts; 190,000 tested, 0.69% active; diaphorase resazurin-to-resorufin fluorescence, NADH, 16 min; bacterial (C. kluyveri) enzyme, not human; inhibition, % at 20 µM; AID 1217;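 active means primary screen inhibition at 20 µM above a set limit, cut at about 50% in these data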;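 further: plate controls were DMSO with full reaction for no effect and wells lacking NADH for full effect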
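Assay system: diaphorase enzyme from Clostridium kluyveri; Input: enzyme working solution with 0.14 U/mL diaphorase; Timing: 16 min at room temperature; Technique: resorufin fluorescence, excitation 544 nm, emission 590 nm; Benchmarks: positive control minus NADH, DMSO neutral control.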
G6PDH counter = inhibits Leuconostoc G6PDH, flagging false hits in G6PDH-based assays; Purified L. mesenteroides G6PDH, diaphorase/resazurin coupled fluorescence, 45 min; 200,000 tested, 0.12% active; inhibition, % at 5 µM; AID 1020; in the data active means inhibition above about 50%
PfG6PD inh = PfG6PD (Plasmodium falciparum) enzyme inhibition; PfGluPho enzyme, NADPH resazurin-diaphorase fluorescence; inhibition, % at 20 µM; 350,000 tested, 0.78% active; AID 504690;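 active means inhibition reaching at least a set limit at 20 µM in the primary screen, cut at about 59% in these data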;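 further: 0% = DMSO wells with substrate and 100% = DMSO wells lacking glucose-6-phosphate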
* = called active by the depositor. An excerpt weighted towards active compounds, which were near 1.3% of everything screened.

Cc1ccc2c(c1)CC1(CN2C)C(=O)OC2(CCCCC2)OC1=O was read as HKDC1 inh 1, Tb hexokinase -5, Diaph act CS 0.8, Diaph inh CS 19, G6PDH counter 13 and PfG6PD inh 15.
`CCNC(=O)c1sc(=S)n(CC)c1N` gave HKDC1 inh -9, Tb hexokinase -31, Diaph act CS 1, Diaph inh CS 1, G6PDH counter 7 and PfG6PD inh 12.
N#C/C(=C\c1ccc(O)c([N+](=O)[O-])c1)c1nc2ccccc2s1 was read as HKDC1 inh 11, Tb hexokinase 21, Diaph act CS 0, Diaph inh CS 97*, G6PDH counter 5 and PfG6PD inh -3.
`CCCCNC1=CC(=O)C(=O)c2ccccc21` gave HKDC1 inh 19, Tb hexokinase -12, G6PDH counter 60* and PfG6PD inh 51.
Cc1cc(C(=O)Nc2ccc(Cl)cc2)n(-c2ccccc2)n1 was read as HKDC1 inh 5 and PfG6PD inh 9.
Screening COc1ccc(S(=O)(=O)NC(N)=NCCc2ccccc2)cc1 returned HKDC1 inh -4, Tb hexokinase 0, Diaph act CS 1, Diaph inh CS 4, G6PDH counter 4 and PfG6PD inh 9.
For O=C(CSc1ccccn1)Nc1ccc2c(c1)C(=O)c1ccccc1C2=O the results were HKDC1 inh 15, Tb hexokinase 9, Diaph act CS 0.9, Diaph inh CS 9, G6PDH counter 10 and PfG6PD inh 20.
Screening CN1CCN(C(=O)CCn2c(=S)[nH]c3ccccc3c2=O)CC1 returned PfG6PD inh 1.
CCOC(=O)c1c(NC(=O)c2ccco2)n(C2CCCCC2)c2nc3ccccc3nc12 was read as HKDC1 inh 15, Tb hexokinase -17, Diaph act CS 0.3, Diaph inh CS 69*, G6PDH counter 38 and PfG6PD inh 30.
For Cc1c(Br)c(=O)oc2c(Br)c(O)c(O)cc12 the results were HKDC1 inh 3, Tb hexokinase 27, Diaph act CS 0.2, Diaph inh CS 75*, G6PDH counter 26 and PfG6PD inh -15.
CCc1cc2c(=O)n(-c3ccccc3)c(SCC(N)=O)nc2s1 was read as HKDC1 inh -6 and PfG6PD inh -5.
COc1ccc(-n2nc3c(c2NC(=O)c2cc4ccccc4o2)CS(=O)(=O)C3)cc1 was read as HKDC1 inh 10 and PfG6PD inh -7.
Screening COc1ccc(-c2csc(NC(=O)c3ccccc3NS(=O)(=O)c3ccc(F)c(F)c3)n2)cc1 returned HKDC1 inh 5, Tb hexokinase -8, Diaph act CS 0.5, Diaph inh CS 53*, G6PDH counter 3 and PfG6PD inh -1.
Screening O=C1c2cccc3c([N+](=O)[O-])ccc(c23)C(=O)N1c1nccs1 returned HKDC1 inh 18, Tb hexokinase -14, Diaph act CS 0.7, Diaph inh CS 27, G6PDH counter 9 and PfG6PD inh 60*.
CCOc1ccc2[nH]c(=O)c(C(c3nnnn3CC3CCCO3)N3CCc4ccccc4C3)cc2c1 (stereo not given) was read as HKDC1 inh 2, Tb hexokinase -9, Diaph act CS 0.4, Diaph inh CS 59*, G6PDH counter 14 and PfG6PD inh 2.
For O=C(/C(=N/N=C/c1ccc(O)c(O)c1O)c1ccccc1)c1ccccc1 the results were HKDC1 inh 16, Tb hexokinase -5, Diaph act CS 0.4, Diaph inh CS 62*, G6PDH counter 20 and PfG6PD inh -7.
`c1ccc(CCc2nn3c(-c4ccncc4)nnc3s2)cc1` gave HKDC1 inh -11, Tb hexokinase 5, Diaph act CS 1, Diaph inh CS -4, G6PDH counter 20 and PfG6PD inh 35.
For CCOC(=O)C1CCN(C(=O)Nc2ccc3c(c2)nc(C)n3C)CC1 the results were HKDC1 inh -1, Tb hexokinase -2, Diaph act CS 0.9, Diaph inh CS 8, G6PDH counter 13 and PfG6PD inh -15.
C=CC(C)n1c(Br)nc2c1c(=O)[nH]c(=O)n2C (stereo not given) was read as HKDC1 inh -4, Tb hexokinase 23, Diaph act CS 0.9, Diaph inh CS 14, G6PDH counter 9 and PfG6PD inh 3.
